# ChEMBL document CHEMBL1137969, “Subtype-selective nicotinic receptor antagonists: potential as tobacco use cessation agents” (Bioorg Med Chem Lett, 2004)
# How the values were obtained:
# Rattus norvegicus [1] = species: Rattus norvegicus; experiment: Inhibitory activity against nAChR mediated nicotine-evoked [3H]DA overflow using rat striatal slices; type: functional, organism-based
# Summary of the method: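 Rat striatal slices preincubated in oxygenated Krebs' buffer (pH 7.4) at 34 °C, loaded with [³H]DA during the last 30 min of the 60-min incubation. Slices then superfused at 34 °C with buffer containing nomifensine and pargyline. Nicotine-evoked overflow was normalized to slice tritium content, using a repeated-measures design.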
# [2] = target: Neuronal acetylcholine receptor subunit alpha-7 (Rattus norvegicus, UniProt Q05941); experiment: Inhibition of [3H]-MLA binding to Nicotinic acetylcholine receptor alpha-7 in rat brain membranes; NA= Not active; type: cell membranes
# Sequence of Neuronal acetylcholine receptor subunit alpha-7 (Q05941 whole entry): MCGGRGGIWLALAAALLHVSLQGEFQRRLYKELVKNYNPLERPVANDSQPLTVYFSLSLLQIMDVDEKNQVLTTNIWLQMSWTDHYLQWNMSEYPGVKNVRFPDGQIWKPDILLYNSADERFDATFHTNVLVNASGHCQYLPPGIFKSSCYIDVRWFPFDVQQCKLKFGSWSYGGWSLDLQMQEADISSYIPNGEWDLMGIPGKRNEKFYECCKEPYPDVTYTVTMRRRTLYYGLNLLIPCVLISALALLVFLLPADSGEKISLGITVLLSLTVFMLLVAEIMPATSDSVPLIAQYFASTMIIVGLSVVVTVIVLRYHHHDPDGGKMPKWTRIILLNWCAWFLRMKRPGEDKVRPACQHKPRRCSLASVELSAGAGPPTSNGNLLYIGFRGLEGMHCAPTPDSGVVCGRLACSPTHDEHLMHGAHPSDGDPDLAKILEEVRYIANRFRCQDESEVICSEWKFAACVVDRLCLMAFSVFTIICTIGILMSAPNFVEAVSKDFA
# Summary of the method: (§1)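 Rat whole brain minus cortex and cerebellum, homogenized in HEPES buffer (pH 7.5), washed by repeated 25,000g spins with one 37 °C 10-min incubation, stored at −70 °C. Membranes ([…]) incubated 60 min at room temperature with 3 nM radioligand plus analogue ([…]) in HEPES assay buffer with 50 mM Tris. Nonspecific binding defined with […] MLA, respectively. PEI-soaked GF/B filtration. Four independent experiments.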
# [3] = target: T1, Neuronal acetylcholine receptor; alpha4/beta2 (Rattus norvegicus, UniProt P09483+P12390); experiment: Inhibition of [3H]nicotine binding to Nicotinic acetylcholine receptor alpha4-beta2 in rat brain membranes; NA= Not active; type: cell membranes; summary of the method: as §1
# T1 sequence (P09483 whole entry): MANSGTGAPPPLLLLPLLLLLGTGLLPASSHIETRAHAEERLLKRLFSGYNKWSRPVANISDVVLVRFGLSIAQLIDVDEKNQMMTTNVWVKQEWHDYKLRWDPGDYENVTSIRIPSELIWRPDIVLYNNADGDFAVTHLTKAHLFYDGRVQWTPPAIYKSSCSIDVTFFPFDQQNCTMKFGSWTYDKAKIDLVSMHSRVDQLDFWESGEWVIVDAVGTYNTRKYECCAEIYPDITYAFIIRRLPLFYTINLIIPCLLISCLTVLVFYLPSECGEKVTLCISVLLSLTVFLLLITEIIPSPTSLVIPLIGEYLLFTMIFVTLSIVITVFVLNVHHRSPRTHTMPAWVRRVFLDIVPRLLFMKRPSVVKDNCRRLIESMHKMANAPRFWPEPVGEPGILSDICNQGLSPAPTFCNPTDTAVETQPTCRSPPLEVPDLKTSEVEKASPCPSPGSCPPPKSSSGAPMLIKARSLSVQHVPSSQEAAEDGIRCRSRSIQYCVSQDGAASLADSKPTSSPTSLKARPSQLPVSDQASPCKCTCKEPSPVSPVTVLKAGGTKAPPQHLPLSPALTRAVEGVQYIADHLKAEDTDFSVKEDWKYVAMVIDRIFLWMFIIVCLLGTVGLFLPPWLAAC
# T1 sequence (P12390 whole entry): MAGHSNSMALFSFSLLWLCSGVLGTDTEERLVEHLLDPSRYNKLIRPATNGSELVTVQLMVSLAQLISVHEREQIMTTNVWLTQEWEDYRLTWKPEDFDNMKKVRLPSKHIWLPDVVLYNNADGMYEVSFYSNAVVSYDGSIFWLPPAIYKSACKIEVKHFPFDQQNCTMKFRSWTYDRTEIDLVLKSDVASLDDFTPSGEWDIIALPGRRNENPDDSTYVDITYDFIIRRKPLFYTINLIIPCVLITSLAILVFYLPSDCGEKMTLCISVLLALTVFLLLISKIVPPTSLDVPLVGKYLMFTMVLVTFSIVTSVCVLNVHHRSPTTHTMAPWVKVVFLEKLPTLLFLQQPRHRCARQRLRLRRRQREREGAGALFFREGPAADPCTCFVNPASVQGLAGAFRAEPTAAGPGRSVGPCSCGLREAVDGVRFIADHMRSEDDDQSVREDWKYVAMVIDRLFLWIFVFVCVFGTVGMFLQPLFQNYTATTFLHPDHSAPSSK
# Rattus norvegicus [4] = species: Rattus norvegicus; experiment: Inhibitory activity against nAChR mediated nicotine-evoked [3H]DA overflow using rat striatal slices; Not determined; type: functional, organism-based
# Summary of the method: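 Rat striatal slices (4–6 mg) preincubated 60 min in oxygenated Krebs' buffer, pH 7.4, at 34 °C, […] [³H]DA (final) over the last 30 min. Slices then superfused at 1 mL/min, 34 °C, with nomifensine and pargyline present. Fractional release normalized to slice total tritium. Intrinsic and inhibitory activity measured on slices from the same rat. Means of 3–6 experiments.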
# [5] = target: T1, Neuronal acetylcholine receptor; alpha4/beta2; experiment: Inhibition of [3H]nicotine binding to Nicotinic acetylcholine receptor alpha4-beta2 in rat brain membranes; type: cell membranes
# Summary of the method: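 Rat whole-brain membranes (cortex and cerebellum removed), washed by repeated centrifugation and stored at −70 °C. Incubated with 3 nM [³H]nicotine and a range of analogue concentrations in pH 7.5 HEPES-based buffer with Tris, 60 min at room temperature. Nonspecific binding defined with nicotine. Filtration on PEI-soaked GF/B filters, scintillation counting. Ki is the mean of four independent experiments with standard error.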
Ki [2],Ki [3],IC50 (Rattus norvegicus [4]) [nM],SMILES,IC50 (Rattus norvegicus [1]) [nM],Ki [5] [nM]
Not Active,Not Active,10,Cc1ccc[n+](CCCCCCCC[n+]2cccc(C)c2)c1.[I-].[I-],–,–
Not Active,–,–,Cc1ccc[n+](CCCCCCCCC[n+]2cccc(C)c2)c1.[Br-].[Br-],–,–
Not Active,–,–,CCCCCCCCC[n+]1cccc(C)c1.[I-],–,62000
Not Active,Not Active,–,Cc1ccc[n+](CCCCCC[n+]2cccc(C)c2)c1.[I-].[I-],1660,–

# Further lines, the compound ahead of its results:
SMILES,Ki [2],Ki [3],IC50 (Rattus norvegicus [4]) [nM],IC50 (Rattus norvegicus [1]) [nM],Ki [5] [nM]
CCCCCCCCCCCC[n+]1cccc(C)c1.[I-],Not Active,Not Active,–,30,–
Cc1ccc[n+](CCCCCCCCCCCC[n+]2cccc(C)c2)c1.[Br-].[Br-],Not Active,–,–,5,–
CCCCCCCCCCC[n+]1cccc(C)c1.[I-],Not Active,Not Active,–,–,–
CCCCCCCC[n+]1cccc(C)c1.[I-],Not Active,Not Active,–,1000,–
Cc1ccc[n+](CCCCCCCCCC[n+]2cccc(C)c2)c1.[I-].[I-],Not Active,Not Active,–,30,–
CCCCCCCCCC[n+]1cccc(C)c1.[I-],Not Active,–,–,300,26000
Cc1ccc[n+](CCCCCCCCCCC[n+]2cccc(C)c2)c1.[Br-].[Br-],Not Active,–,–,610,–
